Results as given in publication PMC6323139 (Bioorganic & medicinal chemistry, 2017).
“Also recorded” adds a separate entry of the source.

Tests used:
Format in all cases: biochemical
MIF [1] = target: T1, MIF (Homo sapiens, UniProt P14174); assay: Preincubation assay; conditions: for Reversibility of inhibition: concluded from preincubation and dilution experiments; for Change in IC50 between preincubation times: preincubated with MIF (340 nM) for 2 or 40 min, inhibitor 125–0 μM
T1 sequence (P14174 2-115 limits assumed): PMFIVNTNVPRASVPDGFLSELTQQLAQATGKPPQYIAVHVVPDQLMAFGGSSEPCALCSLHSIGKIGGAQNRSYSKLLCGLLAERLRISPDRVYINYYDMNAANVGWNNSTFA
Outline: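 His-tagged MIF (340 nM final, in boric acid pH 6.2) was preincubated 2 or 40 min with test compound (125–0 µM, 1.6-fold series, 5% DMSO). 0.5 mM 4-HPP (equilibrated overnight in ammonium acetate pH 6.0) was added, A306 followed, and IC50 curves made. For dilution, 34 µM MIF plus 125 µM compound was diluted 100-fold into 4-HPP/boric acid, with a DMSO-only control and absorbance tracked.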

MIF [2] = target: T1, MIF; assay: Enzyme kinetic evaluation at increasing 4-HPP concentrations; conditions: concluded from Vmax app. and Khalf app.
Outline: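 Initial velocities were taken from the linear slope of absorbance at 306 nm. Conditions were His-tagged recombinant MIF at 340 nM in boric acid pH 6.2, with 4-HPP at 0–2.56 mM (1.25× dilutions) and test compound at 0, 6.25 or 12.5 µM in 5% DMSO. Velocity versus substrate was fitted to an allosteric sigmoidal model, giving Vmax app., Hill slope and Kprime app. Khalf app. was calculated from Kprime and the Hill slope.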

MIF [3] = target: T1, MIF; assay: Dilution experiment; conditions: MIF 34 μM with 125 μM inhibitor, diluted 100x in substrate solution
Outline: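 Recombinant His-tagged MIF, purified on His-Trap resin, was premixed at 34 µM with 125 µM test compound in 5% DMSO. The mix was diluted 100-fold into boric acid containing 0.5 mM 4-HPP. The 4-HPP stock was made in 50 mM ammonium acetate pH 6.0 and equilibrated overnight at room temperature. Enol-borate absorbance at 306 nm was plotted against time. The control used 5% DMSO without inhibitor.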

SMILES | Reversibility of inhibition (MIF [1]) | Change in IC50 between preincubation times (MIF [1]) | Mechanism of inhibition (competition with substrate 4-HPP) (MIF [2]) | MIF enzyme activity after dilution of the enzyme-inhibitor mixture (MIF [3])
Cc1ccc2c(c1)OC(N)=C1C(=O)N(CCc3c[nH]c4ccccc34)C(=O)CC12 (stereo not drawn) [Compound 17] | reversible inhibitors | No difference in IC50 | – | –
CCCCCCCCCCCCN1C(=O)CC2C(=C(N)Oc3ccccc32)C1=O (stereo not drawn) [Compound 10] | reversible inhibitors | No difference in IC50; also recorded: No significant change in IC50 value | no direct competition between the substrate 4-HPP and the inhibitor; also recorded: does not bind in direct competition with the substrate 4-HPP | activity of MIF could be recovered after dilution; also recorded: Diluting the inhibitor recovered the enzyme activity
